# According to ChEMBL document CHEMBL4190277, “Discovery of imidazopyridines containing isoindoline-1,3-dione framework as a new class of BACE1 inhibitors: Design, synthesis and SAR analysis” (Eur J Med Chem, 2017):
# pIC50: −log10 of the molar value.
# Legend:
# [1] = biological target: T1, Beta-secretase 1 (Homo sapiens, UniProt P56817); experiment: Inhibition of human BACE1 (1 to 460 residues) expressed in baculovirus expression system at 10 uM using Rh-EVNLDAEFK-quencher as substrate after 90 mins by FRET assay
# T1 sequence (P56817 whole entry, the tested form may be a part): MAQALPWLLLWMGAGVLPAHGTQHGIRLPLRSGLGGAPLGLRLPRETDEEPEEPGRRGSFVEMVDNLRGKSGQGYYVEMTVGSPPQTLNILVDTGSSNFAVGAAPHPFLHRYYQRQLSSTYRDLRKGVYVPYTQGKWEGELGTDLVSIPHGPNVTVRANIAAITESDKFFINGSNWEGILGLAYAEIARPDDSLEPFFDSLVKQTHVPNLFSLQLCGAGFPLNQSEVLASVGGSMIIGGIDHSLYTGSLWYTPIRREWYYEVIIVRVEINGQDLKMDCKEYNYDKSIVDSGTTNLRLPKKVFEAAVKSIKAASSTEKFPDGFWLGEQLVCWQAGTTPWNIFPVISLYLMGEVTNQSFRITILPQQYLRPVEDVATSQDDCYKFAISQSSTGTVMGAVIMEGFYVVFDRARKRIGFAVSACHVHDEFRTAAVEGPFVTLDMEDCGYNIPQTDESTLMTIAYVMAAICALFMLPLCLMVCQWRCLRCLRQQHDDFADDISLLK
# In short: (§1)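 FRET kit assay, manufacturer's protocol with small modifications. Compounds were taken from DMSO stocks and diluted in assay buffer (50 mM sodium acetate, pH 4.5). Substrate and compound were mixed, then enzyme (1 U/mL) was added to start the reaction. After about 90 min at room temperature, 2.5 M sodium acetate stop solution was added. Read-out was fluorescence at Ex 545/Em 585 nm. Triplicate wells, 3–4 independent experiments, mean ± SEM; OM99 served as reference inhibitor.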
# [2] = biological target: T1, Beta-secretase 1; experiment: Inhibition of human BACE1 (1 to 460 residues) expressed in baculovirus expression system using Rh-EVNLDAEFK-quencher as substrate after 90 mins by FRET assay
# In short: as §1, with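 “added.” for “added. Read-out was fluorescence at Ex 545/Em 585 nm.”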
# [3] = biological target: T1, Beta-secretase 1; experiment: Inhibition of human BACE1 (1 to 460 residues) expressed in baculovirus expression system at 50 uM using Rh-EVNLDAEFK-quencher as substrate after 90 mins by FRET assay; in short: as §1
Compound,inhibition [1] [%],pIC50 [2],inhibition [3] [%]
Cc1ccc2nc(-c3ccc(OCCCN4C(=O)c5ccccc5C4=O)cc3)c(NC3CCCCC3)n2c1,37.6,4.53,63.7
Cc1ccn2c(NC3CCCCC3)c(-c3ccc(OCCCN4C(=O)c5ccccc5C4=O)cc3)nc2c1,61.3,5.55,100
O=C1c2ccccc2C(=O)N1CCCOc1ccc(-c2nc3ccc(Br)cn3c2NC2CCCCC2)cc1,32.2,,45.3
CC(C)(C)Nc1c(-c2ccc(OCCCN3C(=O)c4ccccc4C3=O)cc2)nc2ccc(Br)cn12,7.87,,34.3
COc1cc(-c2nc3ccc(Br)cn3c2NC(C)(C)C)ccc1OCCCN1C(=O)c2ccccc2C1=O,33.2,,48.7
Cc1ccn2c(NC(C)(C)C)c(-c3ccc(OCCCN4C(=O)c5ccccc5C4=O)cc3)nc2c1,24.2,,18.3
Cc1cccc2nc(-c3ccc(OCCCN4C(=O)c5ccccc5C4=O)cc3)c(NC3CCCCC3)n12,61.5,5.23,87.9
O=C1c2ccccc2C(=O)N1CCCOc1ccc(-c2nc3ccc(Cl)cn3c2NC2CCCCC2)cc1,11.5,,19.6
Cc1cccn2c(NC3CCCCC3)c(-c3ccc(OCCCN4C(=O)c5ccccc5C4=O)cc3)nc12,44.4,,69.4
O=C1c2ccccc2C(=O)N1CCCOc1ccc(-c2nc3ccccn3c2NC2CCCCC2)cc1,< 10,,< 10

# The next lines start with the values.
inhibition [1] [%],pIC50 [2],inhibition [3] [%],Compound
17.7,,33,CC(C)(C)Nc1c(-c2ccc(OCCCN3C(=O)c4ccccc4C3=O)cc2)nc2ccc(Cl)cn12
19.4,,37.9,COc1cc(-c2nc3ccc(Cl)cn3c2NC(C)(C)C)ccc1OCCCN1C(=O)c2ccccc2C1=O
26.9,4.83,88.1,COc1cc(-c2nc3ccc(Cl)cn3c2NC2CCCCC2)ccc1OCCCN1C(=O)c2ccccc2C1=O
36.7,,43.2,COc1cc(-c2nc3ccc(Br)cn3c2NC2CCCCC2)ccc1OCCCN1C(=O)c2ccccc2C1=O
29.3,,69.5,COc1cc(-c2nc3ccccn3c2NC2CCCCC2)ccc1OCCCN1C(=O)c2ccccc2C1=O
